Experimental data: ChEMBL document CHEMBL1152649, “Synthesis, cytotoxicity and human telomerase inhibition activities of a series of 1,2-heteroannelated anthraquinones and anthra[1,2-d]imidazole-6,11-dione homologues” (2009)
The source made the active and inactive calls. The calls are words filed in the database; no cut-off is given here.

Assays:
[1] = biological target: Telomerase reverse transcriptase (Homo sapiens) (UniProt O14746); test: Inhibition of TERT in human H1299 cells assessed as residual transcriptional activity at 10 uM after 24 hrs by SEAP reporter gene assay; values are per cent of control
NCI/ADR-RES = test: Antiproliferative activity against human NCI/ADR-RES cells assessed as cell growth at 10 uM; assay type: functional; conditions: read-out: Activity
In short: (§1)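 NCI 60 cell line panel, single-dose screen (10^-5 M) run by the developmental therapeutics program protocol. Results are given as growth percent of treated cells relative to untreated control cells for each line.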

OVCAR-5 = test: Antiproliferative activity against human OVCAR5 cells assessed as cell growth at 10 uM; assay type: functional; conditions: read-out: Activity
In short: as §1

HCT-116 = test: Antiproliferative activity against human HCT116 cells assessed as cell growth at 10 uM; assay type: functional; conditions: read-out: Activity
In short: as §1

Malme-3M = test: Antiproliferative activity against human MALME-3M cells assessed as cell growth at 10 uM; assay type: functional; conditions: read-out: Activity
In short: as §1

HCC 2998 = test: Antiproliferative activity against human HCC2998 cells assessed as cell growth at 10 uM; assay type: functional; conditions: read-out: Activity
In short: as §1

M14 = test: Antiproliferative activity against human M14 cells assessed as cell growth at 10 uM; assay type: functional; conditions: read-out: Activity
In short: as §1

U-251 = test: Antiproliferative activity against human U251 cells assessed as cell growth at 10 uM; assay type: functional; conditions: read-out: Activity
In short: (§2)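 NCI 60 cell line panel, single dose (10^-5 M), run per the Developmental Therapeutics Program protocol (one dose mean graph). Each result is the growth percentage of treated cells relative to untreated control cells.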

TK-10 = test: Antiproliferative activity against human TK10 cells assessed as cell growth at 10 uM; assay type: functional; conditions: read-out: Activity
In short: as §2

[2] = Cytotoxicity against human H1299 cells at 10 uM after 48 hrs by MTT assay; assay type: functional; conditions: NCI-H1299, 48 h
In short: (§3)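 H1299 non-small cell lung cancer cells were grown in RPMI 1640 with 10% FBS, penicillin and streptomycin at 37 °C under 5% CO2. About 2 × 10³ cells per well were seeded and left 24 h. Compounds were dissolved fresh in DMSO, diluted into complete medium and applied for 48 h. MTT was then added for 4 h at 37 °C, followed by lysis buffer (20% SDS, 50% DMF) for 16 h, and absorbance was read at 550 nm.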

[3] = biological target: Telomerase reverse transcriptase (Homo sapiens) (UniProt O14746); test: Inhibition of TERT in human H1299 cells assessed as residual transcriptional activity at 1 uM after 24 hrs by SEAP reporter gene assay; values are per cent of control
LOX IMVI = test: Antiproliferative activity against human LOXIMVI cells assessed as cell growth at 10 uM; assay type: functional; conditions: read-out: Activity
In short: as §1

[4] = Cytotoxicity against human H1299 cells at 100 uM after 48 hrs by MTT assay; assay type: functional; conditions: NCI-H1299, 48 h
In short: as §3

SK-MEL-28 = test: Antiproliferative activity against human SK-MEL-28 cells assessed as cell growth at 10 uM; assay type: functional; conditions: read-out: Activity
In short: as §1

SNB-19 = test: Antiproliferative activity against human SNB19 cells assessed as cell growth at 10 uM; assay type: functional; conditions: read-out: Activity
In short: as §1

HL-60(TB) = test: Antiproliferative activity against human HL-60(TB) cells assessed as cell growth at 10 uM; assay type: functional; conditions: read-out: Activity
In short: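 NCI Developmental Therapeutics Program 60-cell-line one-dose screen at 10^-5 M. Readout is growth percentage of treated cells relative to untreated control cells.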

[5] = Cytotoxicity against human H1299 cells at 1 uM after 48 hrs by MTT assay; assay type: functional; conditions: NCI-H1299, 48 h
In short: as §3

[6] = Antiproliferative activity against human Hs 578T cells assessed as cell growth at 10 uM; assay type: functional; conditions: read-out: Activity
In short: as §1

UO-31 = test: Antiproliferative activity against human UO31 cells assessed as cell growth at 10 uM; assay type: functional; conditions: read-out: Activity
In short: as §2

OVCAR-8 = test: Antiproliferative activity against human OVCAR8 cells assessed as cell growth at 10 uM; assay type: functional; conditions: read-out: Activity
In short: as §1

OVCAR-4 = test: Antiproliferative activity against human OVCAR4 cells assessed as cell growth at 10 uM; assay type: functional; conditions: read-out: Activity
In short: as §1

SF-539 = test: Antiproliferative activity against human SF539 cells assessed as cell growth at 10 uM; assay type: functional; conditions: read-out: Activity
In short: as §1

SF-268 = test: Antiproliferative activity against human SF268 cells assessed as cell growth at 10 uM; assay type: functional; conditions: read-out: Activity
In short: as §1

EKVX = test: Antiproliferative activity against human EKVX cells assessed as cell growth at 10 uM; assay type: functional; conditions: read-out: Activity
In short: as §1

UACC-257 = test: Antiproliferative activity against human UACC257 cells assessed as cell growth at 10 uM; assay type: functional; conditions: read-out: Activity
In short: as §2

MDA-MB-231 = test: Antiproliferative activity against human MDA-MB-231 cells assessed as cell growth at 10 uM; assay type: functional; conditions: read-out: Activity
In short: as §1

A498 = test: Antiproliferative activity against human A498 cells assessed as cell growth at 10 uM; assay type: functional; conditions: read-out: Activity
In short: as §1

NCI-H226 = test: Antiproliferative activity against human NCI-H226 cells assessed as cell growth at 10 uM; assay type: functional; conditions: read-out: Activity
In short: as §1

T47D = test: Antiproliferative activity against human T47D cells assessed as cell growth at 10 uM; assay type: functional; conditions: read-out: Activity
In short: as §2

SF-295 = test: Antiproliferative activity against human SF295 cells assessed as cell growth at 10 uM; assay type: functional; conditions: read-out: Activity
In short: as §1

OVCAR-3 = test: Antiproliferative activity against human OVCAR-3 cells assessed as cell growth at 10 uM; assay type: functional; conditions: read-out: Activity
In short: as §1

SNB-75 = test: Antiproliferative activity against human SNB75 cells assessed as cell growth at 10 uM; assay type: functional; conditions: read-out: Activity
In short: as §2

[7] = biological target: Telomerase reverse transcriptase (Homo sapiens) (UniProt O14746); test: Inhibition of telomerase in human H1299 cells up to 100 uM by TRAP assay; assay type: cell-based
In short: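 PCR-based telomeric repeat amplification protocol (TRAP). The telomerase source was total lysate of H1299 lung cancer cells, with protein measured against BSA standards. Controls were extract without inhibitor and RNase A-treated extract.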

UACC-62 = test: Antiproliferative activity against human UACC62 cells assessed as cell growth at 10 uM; assay type: functional; conditions: read-out: Activity
In short: as §2

CCRF-CEM = test: Antiproliferative activity against human CCRF-CEM cells assessed as cell growth at 10 uM; assay type: functional; conditions: read-out: Activity
In short: as §1

A549 = test: Antiproliferative activity against human A549 cells assessed as cell growth at 10 uM; assay type: functional; conditions: read-out: Activity
In short: as §1

SK-MEL-2 = test: Antiproliferative activity against human SK-MEL-2 cells assessed as cell growth at 10 uM; assay type: functional; conditions: read-out: Activity
In short: as §1

HT-29 = test: Antiproliferative activity against human HT-29 cells assessed as cell growth at 10 uM; assay type: functional; conditions: read-out: Activity
In short: as §1

HCT-15 = test: Antiproliferative activity against human HCT15 cells assessed as cell growth at 10 uM; assay type: functional; conditions: read-out: Activity
In short: as §1

COLO 205 = test: Antiproliferative activity against human COLO205 cells assessed as cell growth at 10 uM; assay type: functional; conditions: read-out: Activity
In short: as §1

SN12C = test: Antiproliferative activity against human SN12C cells assessed as cell growth at 10 uM; assay type: functional; conditions: read-out: Activity
In short: as §1

MOLT-4 = test: Antiproliferative activity against human MOLT4 cells assessed as cell growth at 10 uM; assay type: functional; conditions: read-out: Activity
In short: as §1

DU-145 = test: Antiproliferative activity against human DU145 cells assessed as cell growth at 10 uM; assay type: functional; conditions: read-out: Activity
In short: as §1

PC-3 = test: Antiproliferative activity against human PC3 cells assessed as cell growth at 10 uM; assay type: functional; conditions: read-out: Activity
In short: as §1

NCI-H522 = test: Antiproliferative activity against human NCI-H522 cells assessed as cell growth at 10 uM; assay type: functional; conditions: read-out: Activity
In short: as §1

Chain of Telomerase reverse transcriptase (Homo sapiens) (O14746 whole entry): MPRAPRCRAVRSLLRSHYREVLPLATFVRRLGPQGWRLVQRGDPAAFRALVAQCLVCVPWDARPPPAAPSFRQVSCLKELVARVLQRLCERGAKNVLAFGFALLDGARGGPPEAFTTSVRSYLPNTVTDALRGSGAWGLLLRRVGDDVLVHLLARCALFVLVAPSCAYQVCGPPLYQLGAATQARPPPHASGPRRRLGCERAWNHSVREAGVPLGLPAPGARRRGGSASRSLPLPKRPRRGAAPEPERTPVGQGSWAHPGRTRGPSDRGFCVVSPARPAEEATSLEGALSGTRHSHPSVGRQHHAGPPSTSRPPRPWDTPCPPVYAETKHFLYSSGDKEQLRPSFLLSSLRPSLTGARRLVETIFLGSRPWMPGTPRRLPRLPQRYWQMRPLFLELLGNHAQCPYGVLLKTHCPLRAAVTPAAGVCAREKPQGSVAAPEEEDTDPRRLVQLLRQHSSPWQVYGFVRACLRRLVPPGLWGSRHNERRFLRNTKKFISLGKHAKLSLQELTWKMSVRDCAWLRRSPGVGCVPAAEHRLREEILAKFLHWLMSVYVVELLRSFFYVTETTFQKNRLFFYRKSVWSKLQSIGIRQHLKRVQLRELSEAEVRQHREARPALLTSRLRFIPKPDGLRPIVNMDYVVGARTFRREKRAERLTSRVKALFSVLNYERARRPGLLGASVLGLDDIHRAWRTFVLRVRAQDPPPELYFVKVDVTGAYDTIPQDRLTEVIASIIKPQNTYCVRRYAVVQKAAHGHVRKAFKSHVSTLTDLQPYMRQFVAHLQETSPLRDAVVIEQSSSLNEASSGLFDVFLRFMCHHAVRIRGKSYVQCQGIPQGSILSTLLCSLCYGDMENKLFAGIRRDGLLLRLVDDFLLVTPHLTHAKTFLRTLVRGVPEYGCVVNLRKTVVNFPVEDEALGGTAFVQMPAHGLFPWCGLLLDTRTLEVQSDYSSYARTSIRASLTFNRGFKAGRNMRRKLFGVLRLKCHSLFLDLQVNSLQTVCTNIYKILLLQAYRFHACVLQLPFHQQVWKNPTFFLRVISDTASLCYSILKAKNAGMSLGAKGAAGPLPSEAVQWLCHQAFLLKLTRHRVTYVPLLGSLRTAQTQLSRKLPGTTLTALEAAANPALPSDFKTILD

`O=C1c2ccccc2C(=O)c2c1ccc1nsnc21` gave a residual activity [1] of 10%, a growth at 10 µM (NCI/ADR-RES) of -2.53% and a growth at 10 µM (OVCAR-5) of -20.1%. For the same molecule, the growth at 10 µM (HCT-116) was -50%, the growth at 10 µM (Malme-3M) was -71.5% and the growth at 10 µM (HCC 2998) was -0.74%. It also gave a growth at 10 µM (M14) of 74.5%, a growth at 10 µM (U-251) of -89.3% and a growth at 10 µM (TK-10) of 97%. For the same molecule, the viability at 10 µM [2] was 16%, the residual activity [3] was 89% and the growth at 10 µM (LOX IMVI) was -50.6%. It also gave a viability at 100 µM [4] of 17%, a growth at 10 µM (SK-MEL-28) of 15.5% and a growth at 10 µM (SNB-19) of 79%. The growth at 10 µM (HL-60(TB)) was -21.8%, the viability at 1 µM [5] was 40% and the growth at 10 µM [6] was -7.4%. It also gave a growth at 10 µM (UO-31) of -79.3%, a growth at 10 µM (OVCAR-8) of -10.1% and a growth at 10 µM (OVCAR-4) of -94.4%. For the same molecule, the growth at 10 µM (SF-539) was -47.1%, the growth at 10 µM (SF-268) was 16.3% and the growth at 10 µM (EKVX) was 103%. The growth at 10 µM (UACC-257) was -83.1%, the growth at 10 µM (MDA-MB-231) was -17.3% and the growth at 10 µM (A498) was 130%. It also gave a growth at 10 µM (NCI-H226) of 97.8%, a growth at 10 µM (T47D) of -45.5% and a growth at 10 µM (SF-295) of 126%. For the same molecule, the growth at 10 µM (OVCAR-3) was -15.5%, the growth at 10 µM (SNB-75) was 79% and the inhibition [7] was “inactive”. For the same molecule, the growth at 10 µM (UACC-62) was -82.3%, the growth at 10 µM (CCRF-CEM) was -30.8% and the growth at 10 µM (A549) was 104%. For the same molecule, the growth at 10 µM (SK-MEL-2) was -73.2%, the growth at 10 µM (HT-29) was 117% and the growth at 10 µM (HCT-15) was 1.48%. The growth at 10 µM (COLO 205) was 112%, the growth at 10 µM (SN12C) was -73.3% and the growth at 10 µM (MOLT-4) was -40.1%. It also gave a growth at 10 µM (DU-145) of 40.8%.
With `O=C1c2ccccc2C(=O)c2c1ccc1nc(-c3ccc4c(c3)OCO4)[nH]c21` the residual activity [1] was 61%, the growth at 10 µM (PC-3) was 107% and the growth at 10 µM (NCI/ADR-RES) was 105%. For the same molecule, the growth at 10 µM (NCI-H522) was 83.3%, the growth at 10 µM (OVCAR-5) was 111% and the growth at 10 µM (HCT-116) was 116%. The growth at 10 µM (HCC 2998) was 85.7%, the growth at 10 µM (M14) was 120% and the growth at 10 µM (U-251) was 111%. For the same molecule, the viability at 10 µM [2] was 67%, the residual activity [3] was 61% and the growth at 10 µM (LOX IMVI) was 99.6%. For the same molecule, the viability at 100 µM [4] was 40%, the growth at 10 µM (SK-MEL-28) was 116% and the growth at 10 µM (SNB-19) was 121%. The growth at 10 µM (HL-60(TB)) was 127%, the viability at 1 µM [5] was 79% and the growth at 10 µM [6] was 106%. The growth at 10 µM (UO-31) was 73.4%, the growth at 10 µM (OVCAR-8) was 96.5% and the growth at 10 µM (OVCAR-4) was 101%. It also gave a growth at 10 µM (SF-539) of 108%, a growth at 10 µM (SF-268) of 100% and a growth at 10 µM (EKVX) of 94.2%. The growth at 10 µM (UACC-257) was 117%, the growth at 10 µM (MDA-MB-231) was 107% and the growth at 10 µM (A498) was 91.7%. The growth at 10 µM (NCI-H226) was 97%, the growth at 10 µM (T47D) was 107% and the growth at 10 µM (SF-295) was 115%. For the same molecule, the growth at 10 µM (OVCAR-3) was 107%, the growth at 10 µM (SNB-75) was 102% and the inhibition [7] was “inactive”. For the same molecule, the growth at 10 µM (UACC-62) was 98.1%, the growth at 10 µM (CCRF-CEM) was 99.6% and the growth at 10 µM (A549) was 102%. It also gave a growth at 10 µM (SK-MEL-2) of 41.5%, a growth at 10 µM (HT-29) of 95.8% and a growth at 10 µM (HCT-15) of 106%. It also gave a growth at 10 µM (COLO 205) of 126%, a growth at 10 µM (SN12C) of 101% and a growth at 10 µM (MOLT-4) of 105%. For the same molecule, the growth at 10 µM (DU-145) was 107%.
